Measured values reported in ChEMBL document CHEMBL1143811, “Bis-acridines as lead antiparasitic agents: structure-activity analysis of a discrete compound library in vitro” (Antimicrob Agents Chemother, 2007).
Values after ≈ are worked out from the molar mass of the structure shown. Active and inactive are the calls of the source. The rule behind the calls is not given here.

Legend:
Plasmodium falciparum [1] = assay: Antimicrobial activity against chloroquine-sensitive Plasmodium falciparum 3D7 after 72 hrs; format: functional, organism-based; details: 3D7, 72 h
Plasmodium falciparum [2] = assay: Antimicrobial activity against chloroquine-resistant Plasmodium falciparum W2 after 72 hrs; format: functional, organism-based; details: W2, 72 h
Trichomonas vaginalis = assay: Antimicrobial activity against Trichomonas vaginalis G3 assessed as parasite death at 10 uM after 24 hrs; format: functional
Outline: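 G3 strain grown in Diamond's medium at 37°C. Assay culture set up as 0.5 ml dense culture diluted into 5.0 ml complete medium. Compound at a final 10 µM for 24 h at 37°C. Motile cells counted by hemocytometer. Result is percent dead parasites relative to DMSO-treated cultures, from five separate experiments. Controls were untreated, DMSO and metronidazole.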

HL-60 = assay: (§1) Cytotoxicity against human HL60 cells; format: cell-based; details: Homo sapiens, HL-60
Outline: (§2)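 Bloodstream-form T. b. brucei in Baltz medium (~10^4/ml) and HL-60 cells in RPMI 1640 (~10^5/ml), both with 16.7% FBS, were exposed 48 h at 37°C in 5% CO2 to compound up to 10 µM in 1% final DMSO. Live cells were hemocytometer-counted, by motility (trypanosomes) or trypan blue exclusion (HL-60). EC50 was taken by regression versus DMSO cultures from three experiments. MIC was the lowest fully lethal concentration, judged microscopically.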

[3] = as §1; format: cell-based, HL-60; details: human, HL-60 cells; read-out: MIC; outline: as §2
Entamoeba histolytica = assay: Antimicrobial activity against Entamoeba histolytica HM1 IMSS trophozoites after 48 hrs; format: functional, organism-based; details: 60 h, in the assay text read “60 hrs” for “48 hrs”
Outline: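 Trophozoites were grown axenically in TYI-S-33 with 10% bovine adult serum and seeded at ~10^4 cells/well. Compound (range up to 10 µM) was added to 48-h log-phase cultures, then incubated 60 h at 37°C under anaerobic conditions. Viability was read by CellTiter-Glo luminescence. EC50 came from quadruplicate wells in two independent experiments.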

Leishmania donovani = assay: Antileishmanial activity against Leishmania donovani MHOM/SD/00/1S-2D promastigotes assessed as parasite death at 10 uM after 72 hrs; format: functional
Outline: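 Promastigotes seeded at 1.5 x 10^5 cells/ml in medium 199 with 10% heat-inactivated FBS. Compound added at a final 10 µM, in triplicate, in sealed flasks at 27°C for up to 7 days. Aliquots taken daily and viability read by CellTiter-Glo luminescence. Result given as percent reduction in viability relative to DMSO-treated cultures. Controls were K11777 or amphotericin B at 10 µM.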

Leishmania major [4] = assay: Antileishmanial activity against Leishmania major MHOM/IL/81/FE/BNI amastigotes after 48 hrs; format: functional, organism-based
Outline: (§3)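 Peritoneal macrophages from BALB/c mice (6-8 wk) adhered 2 h at 37°C, infected 24 h with stationary-phase L. major promastigotes at 10:1 parasite:macrophage, washed, then exposed 48 h to compound at 0.0001 to 10 µM. Intracellular amastigotes stained with acridine orange/ethidium bromide and counted by fluorescence microscopy; percent amastigotes cleared versus DMSO-treated cultures; three repeats.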

[5] = Cytotoxicity against BALB/c mouse peritoneal macrophages at 10 uM after 48 hrs hrs; format: cell-based; details: macrophage
Schistosoma mansoni [6] = assay: Antimicrobial activity against Schistosoma mansoni assessed as worm vitality at 6 uM after 4 hrs; format: functional, organism-based
Outline: (§4)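 20-day-old worms were obtained by perfusion of BALB/c mice infected with 200 cercariae. About 20 worms/well were kept in Basch 169 with 10% bovine calf serum, preincubated 24 h at 37°C in 5% CO2, then exposed to 1, 3 or 6 µM. Vitality (feeding, flexing, gut peristalsis; death = nonmotile, shrunken, dark) was scored at 4 and 18 h in two experiments.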

[7] = Selectivity index, ratio of EC50 for HL60 cells to EC50 for Trypanosoma brucei brucei clone 427-221a; format: functional, HL-60; outline: as §2
[8] = Selectivity index, ratio of MIC for HL60 cells to MIC for Trypanosoma brucei brucei clone 427-221a; format: functional, HL-60; outline: as §2
[9] = system: Trypanosoma brucei brucei; assay: Antimicrobial activity against Trypanosoma brucei brucei clone 427-221a after 48 hrs; format: functional, organism-based; outline: as §2
Leishmania major [10] = assay: Antileishmanial activity against Leishmania major MHOM/IL/81/FE/BNI amastigotes after 48 hrs at 1 uM; format: functional, organism-based; outline: as §3
Plasmodium falciparum [11] = assay: Antimalarial activity against chloroquine-resistant Plasmodium falciparum FcB1R after 72 hrs; format: functional, organism-based
[12] = system: Trypanosoma brucei brucei; assay: Antimicrobial activity against Trypanosoma brucei brucei clone 427-221a at 1.56 uM; format: functional
MRC5 = assay: Toxicity against human MRC5 cells at 3.13 uM; format: cell-based; details: mrc5, 3.13 µM
Schistosoma mansoni [13] = assay: Antimicrobial activity against Schistosoma mansoni assessed as worm vitality at 3 uM after 4 hrs; format: functional, organism-based; outline: as §4

Row | Structure (SMILES) | EC50 (Plasmodium falciparum [1]) | EC50 (Plasmodium falciparum [2]) | Activity (Trichomonas vaginalis) | EC50 (HL-60) | MCC [3] | EC50 (Entamoeba histolytica) | Activity (Leishmania donovani) | EC50 (Leishmania major [4]) | Activity [5] | Activity (Schistosoma mansoni [6]) | Ratio EC50 [7] | Ratio [8] | EC50 [9] | MIC [9] | Activity (Leishmania major [10]) | EC50 (Plasmodium falciparum [11]) | Activity [12] | Activity (MRC5) | Activity (Schistosoma mansoni [13])
1 | CCN(CC)CCCC(C)Nc1ccnc2cc(Cl)ccc12 (centres undefined) [CHLOROQUINE] | 10 nM | 293 nM | – | – | – | – | – | – | – | – | – | – | – | – | – | – | – | – | –
2 | COc1ccc2nc3cc(Cl)ccc3c(NCCCCNCCCCCNCCCNc3c4ccc(Cl)cc4nc4ccc(OC)cc34)c2c1 | 125 nM | 129 nM | 66% | 270 nM | 10 µM | 5000 nM | 98% | 600 nM | Toxic | Active | 140 | 10 | 1.9 nM | 1 µM (≈ 0.714 µg/mL) | – | – | – | – | –
3 | COc1ccc2nc3cc(Cl)ccc3c(NCCCN3CCN(CCCNc4c5ccc(Cl)cc5nc5ccc(OC)cc45)CC3)c2c1 | 64 nM | 112 nM | 10% | 1480 nM | 10 µM | 5000 nM | 46% | – | Toxic | – | 836 | 100 | 1.8 nM | 0.1 µM (≈ 0.0684 µg/mL) | inactive | 17 nM | 60% | 0% | –
4 | COc1ccc2nc3cc(Cl)ccc3c(NCCCNCCCNCCCNc3c4ccc(Cl)cc4nc4ccc(OC)cc34)c2c1 | 121 nM | 147 nM | 0% | 142 nM | 10 µM | 5000 nM | 73% | 3000 nM | – | Active | 98 | 10 | 1.4 nM | 1 µM (≈ 0.672 µg/mL) | – | – | – | – | –
5 | COc1ccc2nc3cc(Cl)ccc3c(NCCCCCCCCNc3c4ccc(Cl)cc4nc4ccc(OC)cc34)c2c1 | 115 nM | 124 nM | 100% | 1650 nM | 10 µM | 500 nM | 99% | – | Toxic | – | 191 | 10 | 8.6 nM | 1 µM (≈ 0.628 µg/mL) | inactive | 19 nM | 100% | 20% | –
6 | COc1ccc2nc3cc(Cl)ccc3c(NCCCCN(CCCNc3c4ccc(Cl)cc4nc4ccc(OC)cc34)C(=O)CNC(=O)[C@H](C)NC(=O)OC(C)(C)C)c2c1 | 314 nM | 341 nM | 53% | 270 nM | 10 µM | 5000 nM | 37% | – | Toxic | – | 111 | 10 | 2.4 nM | 1 µM (≈ 0.857 µg/mL) | inactive | – | – | – | –
7 | CCCN(CCCCNc1c2ccc(Cl)cc2nc2ccc(OC)cc12)CCCNc1c2ccc(Cl)cc2nc2ccc(OC)cc12 | 120 nM | 319 nM | 90% | 491 nM | 10 µM | 5000 nM | 99% | – | Toxic | – | 348 | 10 | 1.4 nM | 1 µM (≈ 0.671 µg/mL) | inactive | – | – | – | –
8 | COc1ccc2nc3cc(Cl)ccc3c(NCCCN(C)CCCNc3c4ccc(Cl)cc4nc4ccc(OC)cc34)c2c1 | 790 nM | 1080 nM | 92% | 1180 nM | 10 µM | 500 nM | 99% | 6000 nM | – | Active | 1326 | 100 | 0.9 nM | 0.1 µM (≈ 0.0629 µg/mL) | – | – | – | – | Active
9 | C[C@@H]1[C@H](O)[C@@H](C)/C=C/C=C/C=C/C=C/C=C/C=C/C=C/[C@H](O[C@@H]2O[C@H](C)[C@@H](O)[C@H](N)[C@@H]2O)C[C@@H]2O[C@](O)(C[C@@H](O)C[C@@H](O)[C@H](O)CC[C@@H](O)C[C@@H](O)CC(=O)O[C@H]1C)C[C@H](O)[C@H]2C(=O)O [AMPHOTERICIN B] | – | – | – | – | – | – | 100% | – | – | – | – | – | – | – | – | – | – | – | –
10 | O=C(C1CCCCC1)N1CC(=O)N2CCc3ccccc3C2C1 (centres undefined) | – | – | – | – | – | – | – | – | – | Active | – | – | – | – | – | – | – | – | –
11 | COc1ccc2nc3cc(Cl)ccc3c(NCCCCCCCCNc3c4ccc(Cl)cc4nc4ccc(OC)nc34)c2n1 | 62 nM | 69 nM | 59% | 26300 nM | > 10 µM | 5000 nM | 42% | – | Toxic | – | 859 | >10 | 31 nM | 1 µM (≈ 0.63 µg/mL) | inactive | – | – | – | –
12 | Nc1nc(N)nc(Nc2ccc([As]3SCC(CO)S3)cc2)n1 (centres undefined) [MELARSOPROL] | – | – | – | 4270 nM | 100 µM | – | – | – | – | – | 267 | >1000 | 16 nM | 0.1 µM | – | – | – | – | –
13 | COc1ccc2nc3cc(Cl)ccc3c(NCCCCCCCCCCNc3c4ccc(Cl)cc4nc4ccc(OC)cc34)c2c1 | 95 nM | 116 nM | 100% | 3140 nM | 10 µM | 500 nM | 96% | – | Toxic | – | 125 | 10 | 25 nM | 1 µM (≈ 0.656 µg/mL) | inactive | 57 nM | 100% | 0% | –
14 | COc1ccc2nc3cc(Cl)ccc3c(NCCCCNCCCNc3c4ccc(Cl)cc4nc4ccc(OC)nc34)c2n1 | 29 nM | 34 nM | 85% | 119 nM | 7 µM | 500 nM | 99% | – | Toxic | Active | 86 | 70 | 1.4 nM | 0.1 µM (≈ 0.0631 µg/mL) | inactive | – | – | – | –
15 | COc1ccc2nc3cc(Cl)ccc3c(NCCNCCNc3c4ccc(Cl)cc4nc4ccc(OC)cc34)c2c1 | 618 nM | 791 nM | 0% | 9470 nM | > 10 µM | 5000 nM | 47% | – | Toxic | – | 43 | >1 | 218 nM | 10 µM (≈ 5.87 µg/mL) | inactive | 63 nM | 100% | 100% | –
16 | COc1ccc2nc3cc(Cl)ccc3c(NCCCCN(CCCNc3c4ccc(Cl)cc4nc4ccc(OC)cc34)C(=O)[C@H](C)NC(=O)OC(C)(C)C)c2c1 | 598 nM | 629 nM | 95% | 1650 nM | 10 µM | 5000 nM | 49% | – | Toxic | – | 469 | 10 | 3.5 nM | 1 µM (≈ 0.8 µg/mL) | inactive | 330 nM | 100% | 0% | –
17 | CCN(CC)CCCC(C)Nc1c2ccc(Cl)cc2nc2ccc(OC)cc12 (centres undefined) [QUINACRINE] | 11 nM | 33 nM | – | – | – | – | – | – | – | – | – | – | – | – | – | – | – | – | –
18 | COc1ccc2nc3cc(Cl)ccc3c(NCCCCN(CCCNc3c4ccc(Cl)cc4nc4ccc(OC)cc34)C(=O)CNC(=O)[C@H](C)N)c2c1 | 716 nM | 823 nM | 0% | 491 nM | > 10 µM | 5000 nM | 16% | 700 nM | Toxic | – | 77 | >1 | 6.4 nM | 10 µM (≈ 7.57 µg/mL) | – | – | – | – | –
